Assay results from different studies.
CYP2B6: Cytochrome P450 2B6 (CYP2B6, Homo sapiens, UniProt P20813)
DRD1: D(1A) dopamine receptor (DRD1, Homo sapiens, UniProt P21728)
NTRK2: BDNF/NT-3 growth factors receptor (NTRK2, Homo sapiens, UniProt Q16620)
BCHE: Cholinesterase (BCHE, Equus caballus, UniProt P81908)
PTGS1: Prostaglandin G/H synthase 1 (PTGS1, Ovis aries, UniProt P05979)
Somatostatin receptor type 2: Somatostatin receptor type 2 (Rattus norvegicus, UniProt P30680)
PTPN11: Tyrosine-protein phosphatase non-receptor type 11 (PTPN11, Homo sapiens, UniProt Q06124)
RPS6KA3: Ribosomal protein S6 kinase alpha-3 (RPS6KA3, Homo sapiens, UniProt P51812)
SIRT3: NAD-dependent protein deacetylase sirtuin-3, mitochondrial (SIRT3, Homo sapiens, UniProt Q9NTG7)

SMILES | target | test | test system | setting | IC50 [µM]
CCc1cc(/C(C)=N/OCc2ccc(C3CCCCC3)c(C(F)(F)F)c2)ccc1CN1CC(C(=O)O)C1 | CYP2B6 | enzyme activity, inhibitor | human, liver microsomes | 20 min | > 0.6
CC(=O)N1C[C@@H](CCN2CCC(c3c[nH]c4ccccc34)CC2)c2ccccc21 | Sodium-dependent serotonin transporter (SLC6A4, Homo sapiens, UniProt P31645) | ligand displacement, radioligand |  | cell membranes | 0.182
CCCC[C@H](NC(=O)[C@H](C)c1c(C)[nH]c2ccc(O)cc12)c1ncc(-c2cc3ccccc3nc2OC)[nH]1 | Prostaglandin E2 receptor EP1 subtype (PTGER1, Homo sapiens, UniProt P34995) | enzyme activity |  |  | 2.69
COc1ccc2c(c1OCc1ccc(OC(F)(F)F)cc1)C[C@@H](C(=O)O)N(c1nc3ccc(F)cc3o1)C2 | Type-2 angiotensin II receptor (AGTR2, Homo sapiens, UniProt P50052) | cell-free assay, TR-FRET |  |  | 0.159
N#CC1(c2ccc(NC(=O)c3cccnc3NCc3ccncc3)cc2)CCCC1 | Mitogen-activated protein kinase kinase kinase 20 (MAP3K20, Homo sapiens, UniProt Q9NYL2) | enzyme activity, inhibitor, mass spectrometry |  |  | 0.21
CC1Cc2ccccc2N1C(=O)NCCCCN(C)[C@@H]1Cc2cccc3[nH]c(=O)n(c23)C1 (mixture of isomers) | DRD1 | ligand displacement, radioligand |  |  | > 10
Cc1c(Br)cc(NC(=O)C(c2ccccc2)S(=O)(=O)O)cc1Br (centres unmarked) | Tyrosine-protein phosphatase non-receptor type 9 (PTPN9, Homo sapiens, UniProt P43378) | enzyme activity, inhibitor, absorbance |  |  | > 200
Cc1ccc(NC(=O)c2ccc(C)c(C(F)(F)F)c2)cc1C#Cc1nn(C2CCC(O)CC2)c2ncnc(N)c12 (centres unmarked) | NTRK2 | enzyme activity, inhibitor, radiometric |  |  | 0.899
CC(=O)N1CCN(c2nccc(NCc3ccccc3)n2)CC1 | BCHE | enzyme activity, inhibitor |  |  | > 100
CS(=O)(=O)c1ccc(-c2nc3ccccn3c2Nc2ccccc2)cc1 | PTGS1 | enzyme activity, inhibitor, fluorescence |  |  | 18.1
O=C1Nc2ccccc2/C1=C1/Nc2ccccc2/C1=N\O | Ribosomal protein S6 kinase alpha-3, N-terminal kinase domain (RPS6KA3, Homo sapiens, UniProt P51812) | enzyme activity, inhibitor, FP |  |  | 1
CSc1ccc(/C=C2/C(C)=C(CC(=O)O)c3cc(F)ccc32)cc1 | cGMP-inhibited 3',5'-cyclic phosphodiesterase 3B (PDE3B, Homo sapiens, UniProt Q13370) | enzyme activity, inhibitor |  |  | > 100
Cc1cc2c(F)c(Oc3ncnn4cc(OC[C@@H](C)O)c(C)c34)ccc2[nH]1 | CYP2B6 | enzyme activity, inhibitor, fluorescence |  | 15 min | 5.95
Cc1ccc(Nc2c(-c3ccc(S(C)(=O)=O)cc3)nc3cc(C)ccn23)cc1 | PTGS1 | enzyme activity, inhibitor, fluorescence |  |  | 33.9
COC(=O)[C@H](Cc1ccc(OP(=O)(O)O)c(OP(=O)(O)O)c1)NC(=O)OCC1c2ccccc2-c2ccccc21 | Signal transducer and activator of transcription 5A, SH2 (Homo sapiens, UniProt P42229) | ligand displacement, FP |  |  | 15.8
C[C@@H](O)[C@@H]1NC(=O)[C@H](CCCCN)NC(=O)[C@@H](Cc2c[nH]c3ccccc23)NC(=O)[C@H](Cc2ccc(O)cc2)NC(=O)[C@@H](NC(=O)[C@@H](Cc2ccccc2)NC(=O)CCC(C(=O)O)N2CCN(CC(=O)O)CCN(C(CCC(=O)O)C(=O)O)CC2)CSSC[C@@H](C(=O)N[C@H](CO)[C@@H](C)O)NC1=O (some centres unmarked) | Somatostatin receptor type 2 | ligand displacement, radioligand |  |  | 0.0337
C[C@@H](N)COc1ccc(-c2cnc3ccc(N[C@H](C)c4cccc(F)c4)nn23)cc1 | NTRK2 | enzyme activity, inhibitor |  |  | 0.0055
N[C@@H](Cc1ccccc1)C(=O)N[C@@H](CC(=O)O)C(=O)N[C@@H](Cc1ccccc1)C(=O)O | PTPN11 | enzyme activity, inhibitor, absorbance |  | pH 7.4 | 97.9

SMILES | target | test | test system | setting | IC50 [µM]
c1ccc(CNc2ccnc(N3CCNCC3)n2)cc1 | BCHE | enzyme activity, inhibitor |  |  | > 100
N[C@@H](CC(=O)O)C(=O)N[C@@H](Cc1ccccc1)C(=O)O | PTPN11 | enzyme activity, inhibitor, absorbance |  | pH 7.4 | 109
CN(CCCCNC(=O)c1cc2ccccc2[nH]1)[C@@H]1Cc2cccc3[nH]c(=O)n(c23)C1 | DRD1 | ligand displacement, radioligand |  |  | > 9.2
Cc1cc(Nc2cc(CN3CCOCC3)c3nc(C)c(Cc4ccc(Cl)cc4F)n3n2)n[nH]1 | Mitogen-activated protein kinase kinase kinase 9 (MAP3K9, Homo sapiens, UniProt P80192) | enzyme activity, inhibitor, TR-FRET |  |  | 0.299
CC(C)(C)n1nc(-c2ccc3nc(OC4CC4)ccc3c2)c(C(N)=O)c1N | Calcium/calmodulin-dependent protein kinase type 1D (CAMK1D, Homo sapiens, UniProt Q8IU85) | cell-free assay |  |  | > 10
Oc1cc2c(cc1OCC(F)F)CCN1Cc3c(c(Br)cc(O)c3OCC(F)F)C[C@@H]21 | DRD1 | cAMP, antagonist, TR-FRET |  |  | 0.23
CN1CCN(c2ccc(Nc3ncc4cc(C#N)c(=O)n(C5CCCC5)c4n3)cc2)CC1 | RPS6KA3 | enzyme activity, inhibitor |  |  | 0.38
C=CC(=O)Nc1cc(Nc2nccc(Nc3cc(Cl)c(F)cc3C(C)(C)O)n2)c(OC)cc1N1CC[C@@H](N(C)C)C1 | CYP2B6 | enzyme activity, inhibitor | human, liver microsomes |  | > 30
O=Cc1ccc2[nH]ncc2c1 | RPS6KA3 | enzyme activity, inhibitor |  |  | ~350
CC1=C[C@@]2(C[C@H](C)[C@H]3CC=C(CO)C(=O)[C@@H]3O2)OC1=O | PTPN11 | enzyme activity, inhibitor |  |  | 48.2
Cc1cc(-c2ccc(NC(=O)[C@H](CCCCNC(=O)CCN3C(=O)CC(SCC(=O)N[C@H](Cc4ccccc4)C(=O)N[C@H]4CSSC[C@@H](C(=O)N[C@H](C(=O)O)[C@@H](C)O)NC(=O)[C@H]([C@@H](C)O)NC(=O)[C@H](CCCCN)NC(=O)[C@@H](Cc5c[nH]c6ccccc56)NC(=O)[C@H](Cc5ccc(O)cc5)NC4=O)C3=O)NC(=O)CN3CCN(CC(=O)O)CCN(CC(=O)O)CCN(CC(=O)O)CC3)c(C)c2)ccc1N=Nc1ccc2c(S(=O)(=O)O)cc(S(=O)(=O)O)c(N)c2c1O (some centres unmarked) | Somatostatin receptor type 2 | ligand displacement |  |  | 0.00916
CCCCCCCCCCCCNC(=S)NCCCC[C@H](NS(C)(=O)=O)C(=O)N[C@H](C)C(=O)N[C@@H](CCCNC(=N)N)C(=O)N1CCOCC1 | SIRT3 | enzyme activity, inhibitor |  |  | 55
CC(NC(=O)c1ccccc1/N=C/c1c(O)ccc2ccccc12)c1ccccc1 (centres unmarked) | SIRT3 | enzyme activity, inhibitor, HPLC |  |  | 150
CCN(CC)c1ccc(C=O)cc1 | Aldehyde dehydrogenase, dimeric NADP-preferring (ALDH3A1, Homo sapiens, UniProt P30838) | enzyme activity, inhibitor, absorbance |  |  | 15.1
FC(F)(F)c1ccc(CN2CCN(c3nccc(NCc4ccccc4)n3)CC2)cc1 | BCHE | enzyme activity, inhibitor |  |  | > 100
CC1=C[C@@]2(C[C@H](C)[C@H]3CC=C(C)C(=O)[C@@H]3O2)OC1=O | PTPN11 | enzyme activity, inhibitor |  |  | > 500
C=C(NC(=O)[C@H](CCCCNC(=S)CCCCCCCCCCCCC)NS(C)(=O)=O)C(=O)N[C@@H](CCCNC(=N)N)C(N)=O | SIRT3 | enzyme activity, inhibitor |  |  | 3.7
